According to PubChem BioAssay:
Results filed as inconclusive are left out.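 How the source made its calls, unless noted: active means inhibition over a set limit, the all-compound mean plus 3 SD, in both replicate runs; inconclusive means over that limit in just one replicate run; inactive means at or under that limit in both runs.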

Columns and labels:
[1] = S. cerevisiae growth inhibition in permissive medium (OD615), pilot counter-assay for S. cerevisiae lifespan shortening project, permissive growth control (AID 705;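 active means growth inhibition above 25% in both replicates, a cutoff set 3 SD above the mean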); details: OD615, 24 h, at 10 µM, active compounds read high
In short: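 Timing: 24 h exposure, 30 °C / Material: Saccharomyces cerevisiae strain carrying genetically modified DeaD replicative-lifespan system / Signal: OD at 615 nm / Compound: 10 µM single dose, 0.25% DMSO / Medium: SC raffinose/galactose permissive medium / Evaluation: reduction in yeast growth (OD615)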

[2] = S. cerevisiae growth inhibition in restrictive medium, OD615, pilot screen, restrictive growth control, yeast lifespan reduction project (AID 706;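 active means growth inhibition above a set limit, 3 SD over mean compound inhibition, in both replicates, cut at about 43% in these data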;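 further: modified DeaD lifespan yeast strain shifted to restrictive glucose medium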); details: OD615, 48 h, at 10 µM, active compounds read high
In short: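 System: Engineered S. cerevisiae DeaD strain | Detection: OD615 | Buffer or medium: CSMM-D glucose medium | Doses: 10 µM compound, 0.25% DMSO | Timing: 4 h pre-growth plus 48 h compound exposure, 30 °C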

[3] = doxorubicin toxicity protection in MRP-1 cells – H69AR cells, CellTiter-Glo, duplicate, MRP-1 activator project, pilot screen (AID 807;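 active means viability increase at or above a cutoff of the median across tested compounds plus 3 SD, cut at about 8.5% in these data, passing the limit was not always enough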;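 further: compound pretreatment 18-22 h then 72 h combined with doxorubicin; 0% = doxorubicin alone and 100% = vehicle without doxorubicin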); details: H69AR viability with doxorubicin, CellTiter-Glo luminescence; at 10 µM; active compounds read high
[4] = viability of HCT116 without oncogenic beta-catenin – human colon tumor cells, pilot screen (AID 823;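 active means cell viability at or below a set limit in both duplicate runs, the limit being the all-compound median minus 4 SD, cut at about 23% in these data, passing the limit was not always enough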;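 further: 0% = wells killed by 20 µM Hyamine and 100% = untreated DMSO cell wells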); details: HCT116 beta-catenin knockout viability, CellTiter-Glo, 60 h; at 10 µM; active compounds read low
[5] = viability of PTEN-null HCT116 cells – cell-based, HCT116 clonal line, CellTiter-Glo, pilot screen (AID 824;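 active means viability at or below 27.92% in each of two runs, the all-compound median minus 4 SD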;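 further: 0% = 20 µM Hyamine control and 100% = vehicle cell control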); details: HCT116 PTEN-deleted viability, 60 h, at 10 µM, active compounds read low
[6] = RAM pathway blockade in budding yeast – dse1pr::URA3 reporter, 5-FOA selection, pilot screen (AID 869);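 further: 0% = DMSO wells with no growth and 100% = 10 µM 1-NA-PP1 with full growth; RAM network block rescues cells from 5-FOA so hits raise OD615 growth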; details: S. cerevisiae dse1pr::URA3 5-FOA growth, OD615, 2 d; at 10 µM; active compounds read high; strain carries analog-sensitive mutant Cbk1 kinase
[7] = RAM signaling pathway blockade in yeast – S. cerevisiae, Pdr1DBD-CYC8 efflux-inhibited sensitized strain, primary screen (AID 1298;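 active means RAM network inhibition above 8.4% in each of two replicates, 3 SD over the compound average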;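 further: 0% = DMSO untreated cells without growth and 100% = 10 µM 1-NA-PP1 full growth; higher means more yeast growth rescued from 5-FOA killing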); details: S. cerevisiae cbk1-as DSE1-URA3 strain, 5-FOA growth OD615, 2 d; at 50 µM; active compounds read high

O=C1C2C3c4ccccc4C(c4ccccc43)C2C(=O)N1Cc1ccco1 (configuration not stated)
inactive: growth inhibition [1] -2.21% | growth inhibition [2] 5.63% | viability increase [3] -3.21% | viability [4] 97% | viability [5] 93.4% | inhibition [6] 0% | RAM network inhibition [7] 4.51%

COCCn1c(CN2CC(C)CC(C)C2)nc2c1c(=O)n(C)c(=O)n2C (configuration not stated)
inactive: growth inhibition [1] 8.93% | growth inhibition [2] 9.36% | viability increase [3] 0.07% | viability [4] 90.4% | viability [5] 98.5% | inhibition [6] -0.14% | RAM network inhibition [7] -0.26%

O=C(NCc1ccccc1Cl)c1cnc2n(c1=O)CCS2
inactive: growth inhibition [1] 3.67% | growth inhibition [2] 0.685% | viability increase [3] -0.78% | viability [4] 99.9% | viability [5] 96.9% | inhibition [6] 0.995% | RAM network inhibition [7] -0.68%

O=C(CSc1nc2ncccc2[nH]1)NCc1ccccc1
inactive: growth inhibition [1] 0.36% | growth inhibition [2] 13.3% | viability increase [3] -0.06% | viability [4] 101% | viability [5] 86.9% | inhibition [6] 3.13% | RAM network inhibition [7] 3.93%

COc1ccc2c(c1)c(CCN1C(=O)c3ccccc3C1=O)cn2C(=O)c1ccco1
inactive: growth inhibition [1] -5.41% | growth inhibition [2] 0.45% | viability increase [3] -4.3% | viability [4] 85.7% | viability [5] 85.9% | inhibition [6] 2.02% | RAM network inhibition [7] 4.8%

COc1ccc(-n2ncc3c(N4CCCCC4)ncnc32)cc1
inactive: growth inhibition [1] -12.2% | growth inhibition [2] 0.385% | viability increase [3] -3.57% | viability [4] 67.8% | viability [5] 57.1% | inhibition [6] 1.78% | RAM network inhibition [7] -1.99%

O=C(O)C1CC=CCC1C(=O)Nc1cccc(Cl)c1Cl (configuration not stated)
inactive: growth inhibition [1] -8.95% | growth inhibition [2] -11.1% | viability increase [3] -1.82% | viability [4] 99.6% | viability [5] 101% | inhibition [6] 3.07% | RAM network inhibition [7] 0.21%

COc1ccc(N2CCCCn3c2nc2c3c(=O)[nH]c(=O)n2C)cc1
inactive: growth inhibition [1] -18.4% | growth inhibition [2] -15.6% | viability increase [3] -2.97% | viability [4] 90.3% | viability [5] 90.9% | inhibition [6] 1.88% | RAM network inhibition [7] 2.42%

CCN(CCCNC(=O)CN1C(=O)COc2ccccc21)c1ccccc1
inactive: growth inhibition [1] 0.42% | growth inhibition [2] -11.2% | viability increase [3] 1.23% | viability [4] 95.9% | viability [5] 88.3% | inhibition [6] 1.61% | RAM network inhibition [7] 3.49%

CCOC(=O)c1ccc(NC(=O)c2nn(C)cc2Br)cc1
inactive: growth inhibition [1] -7.53% | growth inhibition [2] -10.1% | viability increase [3] -1.34% | viability [4] 101% | viability [5] 105% | inhibition [6] 0.925% | RAM network inhibition [7] 6.88%

C=CCNc1nc2c(c(=O)n(C)c(=O)n2C)n1CC(=C)C
inactive: growth inhibition [1] -1.17% | growth inhibition [2] 2.97% | viability increase [3] -0.38% | viability [4] 91.2% | viability [5] 91.8% | inhibition [6] -0.15% | RAM network inhibition [7] 1.58%

Brc1ccc(-c2nnc(-c3ccco3)o2)cc1
inactive: growth inhibition [1] -19.6% | growth inhibition [2] -17.3% | viability increase [3] 0.83% | viability [4] 95.1% | viability [5] 93.9% | inhibition [6] 0.93% | RAM network inhibition [7] 7.37%

COc1ccc(S(=O)(=O)N2CCN(c3c(C)cccc3C)CC2)cc1OC
inactive: growth inhibition [1] -1.27% | growth inhibition [2] -7.95% | viability increase [3] -1% | viability [4] 78.2% | viability [5] 74.4% | inhibition [6] 0.435% | RAM network inhibition [7] 10.8%

CN(CCNC(=O)C1CC(=O)N(C2CCCC2)C1)Cc1ccccc1 (configuration not stated)
inactive: growth inhibition [1] -2.86% | growth inhibition [2] 0.485% | viability increase [3] -0.98% | viability [4] 98.6% | viability [5] 98.3% | inhibition [6] 0.74% | RAM network inhibition [7] 0.52%

CCCCCCc1c(O)nc(SCC(=O)O)[nH]c1=O
inactive: growth inhibition [1] 5.63% | growth inhibition [2] 13.4% | viability increase [3] 0.25% | viability [4] 108% | viability [5] 101% | inhibition [6] 2.51% | RAM network inhibition [7] -0.58%

O=C(Nc1ccncc1)c1ccc2c(c1)OCCO2
inactive: growth inhibition [1] 1.55% | growth inhibition [2] -11.1% | viability increase [3] 0.93% | viability [4] 85.6% | viability [5] 84% | inhibition [6] 1.98% | RAM network inhibition [7] 5.5%

CC(=O)NCC(=O)NC1(C(=O)NC2CCCC2)CCCCC1
inactive: growth inhibition [1] -1.73% | growth inhibition [2] -24.5% | viability increase [3] -0.35% | viability [4] 97.8% | viability [5] 99.6% | inhibition [6] 4.11% | RAM network inhibition [7] 2.03%

C1=C(N2CCOCC2)/C(=C/c2nc3ccccc3[nH]2)CC1
inactive: growth inhibition [1] -10.4% | growth inhibition [2] 19.2% | viability increase [3] -4.25% | viability [4] 78.9% | viability [5] 82.1% | inhibition [6] 0.41% | RAM network inhibition [7] 2.44%

CC(c1ccccc1)C(CC(=O)O)C(=O)NC1CCCCC1 (configuration not stated)
inactive: growth inhibition [1] -12.4% | growth inhibition [2] -1.39% | viability increase [3] -0.07% | viability [4] 98.2% | viability [5] 103% | inhibition [6] 1.54% | RAM network inhibition [7] 1.1%

CCOc1cccc(NC(=O)c2ccc(S(=O)(=O)N3CCCC3)cc2)c1
inactive: growth inhibition [1] 0.65% | growth inhibition [2] -11.1% | viability increase [3] -2.68% | viability [4] 87.5% | viability [5] 82.1% | inhibition [6] 0.965% | RAM network inhibition [7] -0.21%

CCOC(=O)Cn1c(=O)oc2cc(S(=O)(=O)NCC3CCCO3)ccc21 (configuration not stated)
inactive: growth inhibition [1] -10.1% | growth inhibition [2] -10.7% | viability increase [3] -1.7% | viability [4] 99.8% | viability [5] 103% | inhibition [6] 0.325% | RAM network inhibition [7] 2.41%

O=C(c1ccccc1F)N1CCN(S(=O)(=O)c2ccc3c(c2)OCCO3)CC1
inactive: growth inhibition [1] -6.31% | growth inhibition [2] 3.28% | viability increase [3] -5.24% | viability [4] 90.5% | viability [5] 91.3% | inhibition [6] 3.16% | RAM network inhibition [7] 2.93%

CC(C)(C)c1nc(CN2CCCCC2)cc(CN2CCCCC2)c1O
inactive: growth inhibition [1] -13.8% | growth inhibition [2] -12.6% | viability increase [3] -5.26% | viability [4] 70.8% | viability [5] 76.2% | inhibition [6] 0.505% | RAM network inhibition [7] 1.19%

CCOCCCNC(=O)C(NC(=O)CNC(C)=O)c1ccc(Cl)cc1 (configuration not stated)
inactive: growth inhibition [1] -10.1% | growth inhibition [2] -12.2% | viability increase [3] -0.33% | viability [4] 102% | viability [5] 101% | inhibition [6] 2.1% | RAM network inhibition [7] 2.91%

COc1cc(C2NC(=O)NC(C)=C2C(=O)OCc2ccc(C)cc2)cc(OC)c1O (configuration not stated)
inactive: growth inhibition [1] -12.9% | growth inhibition [2] -10.8% | viability increase [3] 3.29% | viability [4] 89.9% | viability [5] 82.1% | inhibition [6] 0.03% | RAM network inhibition [7] 0.58%

Cc1cc(Nc2ccc3c(c2)OCCO3)n2nc(C)nc2n1
inactive: growth inhibition [1] -5.2% | growth inhibition [2] 11.4% | viability increase [3] -2.09% | viability [4] 106% | viability [5] 102% | inhibition [6] 2.84% | RAM network inhibition [7] 1.45%

CC(C)COC(=O)C1C2C=CC3(CN(C4CCCC4)C(=O)C13)O2 (configuration not stated)
inactive: growth inhibition [1] -14.1% | growth inhibition [2] -0.515% | viability increase [3] -1.25% | viability [4] 107% | viability [5] 92.8% | inhibition [6] 2.07% | RAM network inhibition [7] 2.04%

Cc1nc(Cc2nnc(SCc3nc(N)nc(Nc4ccccc4C)n3)o2)cs1
inactive: growth inhibition [1] -3.24% | growth inhibition [2] 20.5% | viability increase [3] -1.28% | viability [4] 98.7% | viability [5] 97.5% | inhibition [6] 0.85% | RAM network inhibition [7] 5.96%

COc1ccc(C(=O)N2CCN(S(=O)(=O)c3ccc(C)cc3C)CC2)cc1OC
inactive: growth inhibition [1] -11.3% | growth inhibition [2] -13.3% | viability increase [3] 0.12% | viability [4] 93.2% | viability [5] 90.3% | inhibition [6] 1.12% | RAM network inhibition [7] 2.18%

COc1ccc(Cc2nc(-c3ccc(-n4cccc4)cc3)no2)cc1OC
inactive: growth inhibition [1] -2.5% | growth inhibition [2] -10.8% | viability increase [3] 2.61% | viability [4] 28% | viability [5] 54.7% | inhibition [6] 4.33% | RAM network inhibition [7] 9.02%

O=C(Nc1nccs1)C12CC3CC(C1)CC(C(=O)Nc1nccs1)(C3)C2
inactive: growth inhibition [1] 1.86% | growth inhibition [2] 28.3% | viability increase [3] -2.85% | viability [4] 75.3% | viability [5] 78.7% | inhibition [6] 1.25% | RAM network inhibition [7] 2.5%

CN(C)C=NC(=O)/C(C#N)=C1\CCc2ccccc2N1
inactive: growth inhibition [1] -9.21% | growth inhibition [2] -2.15% | viability increase [3] -2.2% | viability [4] 95.2% | viability [5] 92.5% | inhibition [6] 0.705% | RAM network inhibition [7] 6.77%

COc1ccc(CNC(=O)CN(c2cc(C)cc(C)c2)S(=O)(=O)c2c(C)noc2C)cc1
inactive: growth inhibition [1] -24.7% | growth inhibition [2] -27.1% | viability increase [3] -4.08% | viability [4] 97.1% | viability [5] 89.2% | inhibition [6] 1.92% | RAM network inhibition [7] 3.21%

O=C(NCc1ccccc1)c1ccc(/C=N/O)nc1
inactive: growth inhibition [1] -17.6% | growth inhibition [2] -5.67% | viability increase [3] -0.06% | viability [4] 98.2% | viability [5] 106% | inhibition [6] 2.25% | RAM network inhibition [7] 6.66%

COc1ccc(C(=O)CCC(=O)N2CCN(c3ccc(N4CCOCC4)nn3)CC2)cc1
inactive: growth inhibition [1] 4.94% | growth inhibition [2] -0.495% | viability increase [3] -2.69% | viability [4] 102% | viability [5] 93.8% | inhibition [6] 1.65% | RAM network inhibition [7] 2.53%

CC1CN(S(=O)(=O)c2ccc(C(=O)Nc3sc4c(c3C(N)=O)CCN(C)C4)cc2)CC(C)O1 (configuration not stated)
inactive: growth inhibition [1] -6.76% | growth inhibition [2] -7.93% | viability increase [3] -0.69% | viability [4] 91.9% | viability [5] 97.7% | inhibition [6] 1.35% | RAM network inhibition [7] 5.2%
